From ChEMBL document CHEMBL1944580, “Synthesis of novel sulfonamide-1,2,4-triazoles, 1,3,4-thiadiazoles and 1,3,4-oxadiazoles, as potential antibacterial and antifungal agents. Biological evaluation and conformational analysis studies” (2012)

Experiments:
Salmonella typhimurium [1] = assay: Antibacterial activity against Salmonella Typhimurium ATCC 13311 after 24 hrs by micro dilution method; assay type: functional, Salmonella enterica subsp. enterica serovar Typhimurium; details: Salmonella enterica, ATCC 13311, 24 h
In short: (§1)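 Microdilution MIC in 96-well plates. Bacterial suspensions adjusted in sterile saline to 1.0 × 10^5 CFU/ml, giving 1.0 × 10^4 cfu per well in LB broth. Compounds tested at up to 1 mg/ml. Plates incubated 24 h. MIC taken as the lowest concentration with no visible growth under a binocular microscope. OD at 655 nm was also read against a blank and the positive control. Streptomycin and ampicillin were the positive controls.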

Talaromyces funiculosus [2] = assay: Antifungal activity against Penicillium funiculosum ATCC 36839 after 72 hrs by serial dilution method; assay type: functional; details: ATCC 36839, 72 h
In short: (§2)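 Modified microdilution MIC. Spores were washed from malt agar cultures with sterile 0.85% saline containing 0.1% Tween 80 and adjusted to about 1.0 × 10^5 per 100 µl well in malt broth. Compounds were dissolved in DMSO (1 mg/ml). Plates incubated 72 h at 28 °C. MIC is the lowest concentration with no visible growth under a binocular microscope. Bifonazole and ketoconazole were the references.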

Listeria monocytogenes [3] = assay: Antibacterial activity against Listeria monocytogenes NCTC 7973 treated for 24 hrs followed by sub-cultivated for 72 hrs by micro dilution method; assay type: functional
In short: (§3)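 2 µl from each well was serially subcultured into 100 µl fresh broth per well and incubated a further 72 h. MBC is the lowest concentration with no visible growth, taken as 99.5% killing of the original inoculum. Streptomycin and ampicillin were the positive controls.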

Enterobacter cloacae [4] = assay: Antibacterial activity against Enterobacter cloacae human isolate after 24 hrs by micro dilution method; assay type: functional; in short: as §1
Talaromyces funiculosus [5] = assay: Antifungal activity against Penicillium funiculosum ATCC 36839 treated for 72 hrs followed by sub-cultivated for 5 days by serial dilution method; assay type: functional
In short: (§4)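 MFC obtained after the 72 h, 28 °C malt-broth microdilution (spore inoculum about 1.0 × 10^5 per well, compounds from 1 mg/ml DMSO). 2 µl was serially subcultured into 100 µl broth per well and incubated a further 5 days at 28 °C. MFC is the lowest concentration with no visible growth, taken as 99.5% killing of the original inoculum.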

Micrococcus flavus [6] = assay: Antibacterial activity against Micrococcus flavus ATCC 10240 after 24 hrs by micro dilution method; assay type: functional; details: ATCC 10240, 24 h; in short: as §1
Penicillium ochrochloron [7] = assay: Antifungal activity against Penicillium ochrochloron ATCC 9112 treated for 72 hrs followed by sub-cultivated for 5 days by serial dilution method; assay type: functional; in short: as §4
Salmonella typhimurium [8] = assay: Antibacterial activity against Salmonella Typhimurium ATCC 13311 treated for 24 hrs followed by sub-cultivated for 72 hrs by micro dilution method; assay type: functional, Salmonella enterica subsp. enterica serovar Typhimurium; details: Salmonella enterica; in short: as §3
Trichoderma viride [9] = assay: Antifungal activity against Trichoderma viride IAM 5061 treated for 72 hrs followed by sub-cultivated for 5 days by serial dilution method; assay type: functional; in short: as §4
Penicillium ochrochloron [10] = assay: Antifungal activity against Penicillium ochrochloron ATCC 9112 after 72 hrs by serial dilution method; assay type: functional; details: ATCC 9112, 72 h; in short: as §2
Aspergillus niger [11] = assay: Antifungal activity against Aspergillus niger ATCC 6275 after 72 hrs by serial dilution method; assay type: functional; details: ATCC 6275, 72 h; in short: as §2
Staphylococcus aureus [12] = assay: Antibacterial activity against Staphylococcus aureus ATCC 6538 after 24 hrs by micro dilution method; assay type: functional; details: ATCC 6538, 24 h; in short: as §1
Bacillus cereus [13] = assay: Antibacterial activity against Bacillus cereus clinical isolate after 24 hrs by micro dilution method; assay type: functional; in short: as §1
Aspergillus flavus [14] = assay: Antifungal activity against Aspergillus flavus ATCC 9643 treated for 72 hrs followed by sub-cultivated for 5 days by serial dilution method; assay type: functional; in short: as §4
Micrococcus flavus [15] = assay: Antibacterial activity against Micrococcus flavus ATCC 10240 treated for 24 hrs followed by sub-cultivated for 72 hrs by micro dilution method; assay type: functional; in short: as §3
Aspergillus fumigatus [16] = assay: Antifungal activity against Aspergillus fumigatus human isolate after 72 hrs by serial dilution method; assay type: functional; in short: as §2
Aspergillus fumigatus [17] = assay: Antifungal activity against Aspergillus fumigatus human isolate treated for 72 hrs followed by sub-cultivated for 5 days by serial dilution method; assay type: functional; in short: as §4
Aspergillus versicolor [18] = assay: Antifungal activity against Aspergillus versicolor ATCC 11730 treated for 72 hrs followed by sub-cultivated for 5 days by serial dilution method; assay type: functional; in short: as §4
Enterobacter cloacae [19] = assay: Antibacterial activity against Enterobacter cloacae human isolate treated for 24 hrs followed by sub-cultivated for 72 hrs by micro dilution method; assay type: functional; in short: as §3
Fulvia fulva [20] = assay: Antifungal activity against Fulvia fulva treated for 72 hrs followed by sub-cultivated for 5 days by serial dilution method; assay type: functional; in short: as §4
Aspergillus niger [21] = assay: Antifungal activity against Aspergillus niger ATCC 6275 treated for 72 hrs followed by sub-cultivated for 5 days by serial dilution method; assay type: functional; in short: as §4
Trichoderma viride [22] = assay: Antifungal activity against Trichoderma viride IAM 5061 after 72 hrs by serial dilution method; assay type: functional; details: IAM 5061, 72 h; in short: as §2
Pseudomonas aeruginosa [23] = assay: Antibacterial activity against Pseudomonas aeruginosa ATCC 27853 treated for 24 hrs followed by sub-cultivated for 72 hrs by micro dilution method; assay type: functional; in short: as §3
Aspergillus flavus [24] = assay: Antifungal activity against Aspergillus flavus ATCC 9643 after 72 hrs by serial dilution method; assay type: functional; details: ATCC 9643, 72 h; in short: as §2
Pseudomonas aeruginosa [25] = assay: Antibacterial activity against Pseudomonas aeruginosa ATCC 27853 after 24 hrs by micro dilution method; assay type: functional; details: ATCC 27853, 24 h; in short: as §1
Escherichia coli [26] = assay: Antibacterial activity against Escherichia coli ATCC 35210 treated for 24 hrs followed by sub-cultivated for 72 hrs by micro dilution method; assay type: functional; in short: as §3
Listeria monocytogenes [27] = assay: Antibacterial activity against Listeria monocytogenes NCTC 7973 after 24 hrs by micro dilution method; assay type: functional; details: NCTC 7973, 24 h; in short: as §1
Staphylococcus aureus [28] = assay: Antibacterial activity against Staphylococcus aureus ATCC 6538 treated for 24 hrs followed by sub-cultivated for 72 hrs by micro dilution method; assay type: functional; in short: as §3
Aspergillus versicolor [29] = assay: Antifungal activity against Aspergillus versicolor ATCC 11730 after 72 hrs by serial dilution method; assay type: functional; details: ATCC 11730, 72 h; in short: as §2
Bacillus cereus [30] = assay: Antibacterial activity against Bacillus cereus clinical isolate treated for 24 hrs followed by sub-cultivated for 72 hrs by micro dilution method; assay type: functional; in short: as §3
Fulvia fulva [31] = assay: Antifungal activity against Fulvia fulva after 72 hrs by serial dilution method; assay type: functional; in short: as §2
Escherichia coli [32] = assay: Antibacterial activity against Escherichia coli ATCC 35210 after 24 hrs by micro dilution method; assay type: functional; details: ATCC 35210, 24 h; in short: as §1

COc1cc(Cc2n[nH]c(=S)n2C(C)(C)C)c(S(=O)(=O)N(C)C)cc1OC
20 µM: MIC (Aspergillus fumigatus [16])
120 µM: MIC (Talaromyces funiculosus [2]) | MIC (Penicillium ochrochloron [10]) | MFC (Aspergillus fumigatus [17])
360 µM: MFC (Penicillium ochrochloron [7]) | MFC (Aspergillus flavus [14]) | MFC (Aspergillus versicolor [18]) | MFC (Aspergillus niger [21])
420 µM: MBC (Listeria monocytogenes [3]) | MBC (Salmonella typhimurium [8]) | MBC (Micrococcus flavus [15]) | MBC (Enterobacter cloacae [19]) | MBC (Pseudomonas aeruginosa [23]) | MBC (Escherichia coli [26]) | MBC (Staphylococcus aureus [28])
240 µM: MIC (Salmonella typhimurium [1]) | MIC (Enterobacter cloacae [4]) | MFC (Talaromyces funiculosus [5]) | MIC (Micrococcus flavus [6]) | MFC (Trichoderma viride [9]) | MIC (Aspergillus niger [11]) | MIC (Staphylococcus aureus [12]) | MIC (Bacillus cereus [13]) | MFC (Fulvia fulva [20]) | MIC (Trichoderma viride [22]) | MIC (Aspergillus flavus [24]) | MIC (Pseudomonas aeruginosa [25]) | MIC (Listeria monocytogenes [27]) | MIC (Aspergillus versicolor [29]) | MIC (Fulvia fulva [31]) | MIC (Escherichia coli [32])
480 µM: MBC (Bacillus cereus [30])

CCn1c(Cc2cc(OC)c(OC)cc2S(=O)(=O)N(C)C)n[nH]c1=O
540 µM: MBC (Listeria monocytogenes [3]) | MIC (Enterobacter cloacae [4]) | MBC (Salmonella typhimurium [8]) | MBC (Enterobacter cloacae [19]) | MBC (Pseudomonas aeruginosa [23]) | MBC (Staphylococcus aureus [28])
450 µM: MFC (Aspergillus flavus [14]) | MFC (Aspergillus versicolor [18]) | MFC (Aspergillus niger [21])
810 µM: MBC (Bacillus cereus [30])
140 µM: MIC (Talaromyces funiculosus [2]) | MIC (Penicillium ochrochloron [10]) | MIC (Aspergillus fumigatus [16]) | MIC (Trichoderma viride [22]) | MIC (Aspergillus versicolor [29])
270 µM: MFC (Talaromyces funiculosus [5]) | MFC (Penicillium ochrochloron [7]) | MFC (Trichoderma viride [9]) | MIC (Aspergillus niger [11]) | MIC (Staphylococcus aureus [12]) | MIC (Bacillus cereus [13]) | MFC (Aspergillus fumigatus [17]) | MFC (Fulvia fulva [20]) | MIC (Aspergillus flavus [24]) | MBC (Escherichia coli [26]) | MIC (Fulvia fulva [31]) | MIC (Escherichia coli [32])
400 µM: MIC (Salmonella typhimurium [1]) | MIC (Micrococcus flavus [6]) | MBC (Micrococcus flavus [15]) | MIC (Pseudomonas aeruginosa [25]) | MIC (Listeria monocytogenes [27])
